Test results reported in PMC11370311 (Cell reports, 2024).

How the values were obtained:
[1] = system: interaction between GFP-SART3 and endogenous fibrillarin; experiment: Co-IP of GFP-SART3 with endogenous fibrillarin; format: cell-based, human; conditions: HEK293T; 3 days; 10uM EPZ015666 or 1uM MS023; IP/western blot
Procedure, shortened: (§1)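 HEK293T cells were grown at 37°C in DMEM with 10% FBS and 1% antibiotic-antimycotic, then transfected at 80% confluence using lipofectamine 2000. They were treated with 10uM EPZ015666 (PRMT5) or 1uM MS023 (PRMT1) for 3 days. Lysates were made in mild buffer (10mM Tris pH 7.5, 150mM NaCl, 0.5mM EDTA, 0.5% NP-40, protease inhibitors). Anti-GFP on Protein A/G beads was incubated with lysate 2 h at 4°C, then SDS-PAGE, PVDF, ECL western.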

[2] = system: interaction between SART3 and the representative spliceosomal proteins; experiment: Co-IP of GFP-SART3 with representative spliceosomal proteins; format: cell-based, human; conditions: HeLa, 10uM EPZ015666, 3 days, IP/western blot
Procedure, shortened: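 HeLa SART3-KO clones were made by lentiCRISPRv2 and blasticidin 10 μg/mL, then single-cell cloned. They were restored by lentiviral GFP-SART3 (WT, Y112A or W377A) with puromycin 2 μg/mL selection. Lysates in mild NP-40 buffer were incubated with anti-GFP on Protein A/G beads, 2 h at 4°C, washed three times and boiled. Partners were detected by SDS-PAGE/PVDF western with HRP secondary and ECL on X-ray film.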

[3] = system: interaction between GFP-SART3 and endogenous coilin; experiment: Co-IP of GFP-SART3 with endogenous coilin; format: cell-based, human; conditions: HEK293T; 3 days; 10uM EPZ015666 or 1uM MS023; IP/western blot
Procedure, shortened: as §1

GST-SART3(HAT) (N + C) = experiment: Biotinylated GAR peptide pull-down of GST-SART3; format: binding; conditions: 2 μg GST-tagged protein, 1h at 4°C, western blot, repeated three times
Procedure, shortened: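 Streptavidin beads loaded with biotinylated GAR peptides (1 h, 4°C, rocking): fibrillarin unmethylated, ADMA or SDMA; coilin unmethylated, or SDMA at Arg 1–3 or 3–5. After 3 washes in mild lysis buffer (10 mM Tris/Cl pH 7.5, 0.5 mM EDTA, 0.5% NP-40), beads took 2 μg GST protein for 1 h at 4°C with rocking. Coilin pull-downs also ran in RIPA. Bound protein was eluted and read by western blot.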

PRMT5 = experiment: GFP-Trap IP-MS of GFP-RMET; format: cell-based, human; conditions: HEK293T, AdOx-treated, 3 days, label-free MS
Procedure, shortened: (§2)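 HEK293T cells were transfected with GFP-RMET; half were treated with 25uM AdOx for 3 days. Cells were lysed in mild NP-40 buffer with protease inhibitors and sonicated, and cleared lysate was captured on GFP-trap agarose 2 h at 4°C. Eluates were gel-separated and the excised bands analysed by nanoLC-MS/MS on an Orbitrap Fusion. Sequest HT searching used 10 ppm MS and 0.6 Da MS/MS tolerance, with 1% protein FDR (2 peptides) and 0.1% peptide FDR. Peptide counts per protein were reported.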

SND1 = experiment: GFP-Trap IP-MS of GFP-RMET; format: cell-based, human; conditions: HEK293T, with vs without AdOx, 3 days, label-free MS
Procedure, shortened: (§3)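 HEK293T cells at 80% confluence were transfected with GFP-RMET using lipofectamine 2000. Half the cells got 25uM AdOx for 3 days. Lysis was in mild buffer (10 mM Tris/Cl pH 7.5, 150 mM NaCl, 0.5 mM EDTA, 0.5% NP-40) with protease inhibitors, then sonication and clearing. GFP-trap agarose ran 2 h at 4°C, followed by washing, elution, gel and LC-MS. Peptide counts per protein were taken at 1% protein FDR, 2 peptides minimum, and 0.1% peptide FDR.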

RIOK1 = experiment: GFP-Trap IP-MS of GFP-RMET; format: cell-based, human; conditions: HEK293T, AdOx-treated, 3 days, label-free MS
Procedure, shortened: as §2

SMN = experiment: GFP-Trap IP-MS of GFP-RMET; format: cell-based, human; conditions: HEK293T, with vs without AdOx, 3 days, label-free MS
Procedure, shortened: as §3

MEP50 = experiment: GFP-Trap IP-MS of GFP-RMET; format: cell-based, human; conditions: HEK293T, AdOx-treated, 3 days, label-free MS
Procedure, shortened: as §2

PRMT1 = experiment: GFP-Trap IP-MS of GFP-RMET; format: cell-based, human; conditions: HEK293T, AdOx-treated, 3 days, label-free MS
Procedure, shortened: as §2

## O=C(NC[C@H](O)CN1CCc2ccccc2C1)c1cc(NC2COC2)ncn1 [EPZ015666]
[1]
  interaction between GFP-SART3 and endogenous fibrillarin: reduced the interaction
[2]
  interaction between SART3 and representative spliceosomal proteins: inhibits the interaction
[3]
  interaction between GFP-SART3 and endogenous coilin: reduced the interaction

## GGRGRGGGFRGRGRGGGG-Biotin [unmethylated]
GST-SART3(HAT) (N + C); biotinylated fibrillarin GAR peptides, streptavidin beads, mild buffer (150 mM NaCl)
  pull-down of GST-SART3(HAT) by fibrillarin GAR peptide: only the SDMA-modified peptide pulled down GST-SART3(HAT)

## Biotin-AKGRGMRG[Rme2s]G[Rme2s]G[Rme2s]GHP-Amide
GST-SART3(HAT) (N + C); biotinylated coilin GAR peptides, mild buffer (300 mM NaCl)
  binding of coilin GAR peptide to GST-SART3(HAT): strong interaction

## CC(C)Oc1ccc(-c2c[nH]cc2CN(C)CCN)cc1 [MS023]
[1]
  interaction between GFP-SART3 and endogenous fibrillarin: this reduced interaction was not observed
[3]
  interaction between GFP-SART3 and endogenous coilin: this reduced interaction was not observed

## Nc1ncnc2c1ncn2C(C=O)OC(C=O)CO (stereo not shown) [AdOx]
PRMT5
  enrichment of PRMT5 with RMET: relatively enriched
SND1
  enrichment of SND1 as RMET binder: selectively enriched as RMET binders, exclusively in cells that were not treated with AdOx
RIOK1
  enrichment of RIOK1 with RMET: relatively enriched
SMN
  enrichment of SMN as RMET binder: selectively enriched as RMET binders, exclusively in cells that were not treated with AdOx
MEP50
  enrichment of MEP50 with RMET: relatively enriched
PRMT1
  enrichment of PRMT1 with RMET: relatively enriched
